Active and inactive are the calls of the source.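 How the source made its calls, unless noted: active means viability at or under a set limit in both replicates, limit being median viability minus 3 SD (cut at about 48% in these data, passing the limit was not always enough); inconclusive means at or under the limit in just one replicate; inactive means at or above the limit in both replicates.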
What was measured:
[1] = HUVEC growth inhibition – cell-based, human, primary screen (AID 575;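 active means viability at or below 30% in both replicate assays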;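 further: 100% = median of untreated cell wells with 0.1% DMSO on each plate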); details: HUVEC proliferation, CellTiter-Glo luminescence, 72 h; at 10 µM; stronger effect = lower value
How it was run: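 Test system: primary human umbilical vein endothelial cells; medium: endothelial basal medium with 2% FBS plus growth supplements; dosing: 10 µM compound only; times: 72 h treatment at 37 °C; signal: CTG luminescence; read-out: % viability relative to median vehicle-well signal on each plate; control set: vehicle and MePR control wells; plate: 384-well, collagen-coated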

[2] = H69AR cell proliferation blockers – human, duplicate replicates, primary screen (AID 580); details: H69AR lung tumor cells viability, ATP luminescence, 72 h; at 10 µM; stronger effect = lower value;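 further: 100% = mean luminescence of untreated wells and 0% = no signal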
[3] = MRP1 drug-resistance reversers in H69AR cells – cell-based, doxorubicin co-treatment, pilot screen (AID 601;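 active means viability loss from added drug above about 55%, and viability with drug at most 40%, in both replicates, limit read from the data, passing the limit was not always enough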); details: CellTiter-Glo, 72 h, at 10 µM; for differential viability (reversal): stronger effect = higher value
[4] = yeast transport mutant growth inhibition pilot in 384-well plates, post-Golgi transport modulator project (AID 636; in the data active means inhibition above about 31%); details: absorbance 615 nm, about 18 h, stronger effect = higher value
[5] = growth suppression of yeast trafficking mutant, preliminary HTS, modulators of trafficking downstream of Golgi apparatus project, 1536-format plate, OD 615 nm (AID 637; in the data active means inhibition above about 30%); details: yeast transport mutant growth, absorbance 615 nm, 18 h; stronger effect = higher value
[6] = H69AR cells + 2 uM doxorubicin, measured here: viability with 2 uM doxorubicin, stronger effect = lower value
[7] = H69AR cells, compound alone cytotoxicity

Compound | viability [1] | viability [2] | differential viability (reversal) ([3]; H69AR cells + 2 uM doxorubicin) | viability [3, 6] | viability [3, 7] | inhibition [4] | inhibition [5]
Cc1cc(C)c(C#N)c(SCc2ccc(C#N)cc2)n1 | 44.7% (inactive) | 68.5% (inactive) | -7.06% (inactive) | 75.6% | 68.5% | -2.27% (inactive) | -2.86% (inactive)
COc1ccc(N(CC(=O)Nc2ccccc2SC)S(C)(=O)=O)cc1OC | 113% (inactive) | 98.2% (inactive) | 7.5% (inactive) | 90.7% | 98.2% | -2.63% (inactive) | 1.75% (inactive)
CC(Sc1nnc(-c2cc3ccccc3o2)n1-c1ccccc1)C(=O)O (configuration not stated) | 90.9% (inactive) | 95.1% (inactive) | 1.61% (inactive) | 93.5% | 95.1% | -5.84% (inactive) | 2.38% (inactive)
CC(=O)c1cccc(NS(=O)(=O)c2ccc3c(c2)oc(=O)n3C)c1 | 92.4% (inactive) | 106% (inactive) | 8.94% (inactive) | 96.7% | 106% | -2.67% (inactive) | -1.9% (inactive)
O=C(Nc1nnc(CCN2CCCCC2)s1)C1CCCCC1 | 93.4% (inactive) | 91.9% (inactive) | 7.11% (inactive) | 84.7% | 91.9% | -5.73% (inactive) | 4.76% (inactive)
CCCc1ccc(C(C)NC(=O)c2cnccn2)cc1 (configuration not stated) | 87.3% (inactive) | 100% (inactive) | 16.6% (inactive) | 83.5% | 100% | -5.26% (inactive) | 2.06% (inactive)
COc1ccc(C(=O)Nc2ccccc2C(=O)NCCN2CCOCC2)cc1 | 107% (inactive) | 95.8% (inactive) | 2.99% (inactive) | 92.8% | 95.8% | 0% (inactive) | -4.13% (inactive)
O=C(Cn1nnc2c(cnn2-c2ccc(F)cc2)c1=O)c1ccccc1F | 75.6% (inactive) | 81.2% (inactive) | 16.1% (inactive) | 65.1% | 81.2% | -3.64% (inactive) | -0.48% (inactive)
Cc1ccc2c(COn3nnc4ccc(S(=O)(=O)N(C)C)cc43)cc(=O)oc2c1C | 79.5% (inactive) | 72.1% (inactive) | -3.53% (inactive) | 75.6% | 72.1% | -1.04% (inactive) | 2.7% (inactive)
COC(=O)Cc1[nH]nc2c1C(C1C=CCCC1)C(C#N)=C(N)O2 (configuration not stated) | 49.3% (inactive) | 95.8% (inactive) | 7.65% (inactive) | 88.2% | 95.8% | -4.21% (inactive) | 3.33% (inactive)
CC(=O)Nc1cccc(NC(=O)CSc2nnnn2C(C)C)c1 | 97.5% (inactive) | 99.2% (inactive) | 14.7% (inactive) | 84.5% | 99.2% | -8.03% (inactive) | 4.13% (inactive)
Cc1onc(-c2c(Cl)cccc2Cl)c1C(=O)NCCN1CCOCC1 | 94.9% (inactive) | 89.9% (inactive) | -8.8% (inactive) | 98.7% | 89.9% | -3.03% (inactive) | 1.43% (inactive)
CCOC(=O)C1CCCn2c1nc1sc3c(c1c2=O)CCCC3 (configuration not stated) | 86.1% (inactive) | 89.1% (inactive) | -9.13% (inactive) | 98.3% | 89.1% | 0.27% (inactive) | -4.6% (inactive)
C=CCn1c(=O)[nH]c2cc(C(=O)N3CCN(c4ccc(C(C)=O)cc4)CC3)ccc2c1=O | 68.5% (inactive) | 92.4% (inactive) | 13.4% (inactive) | 79% | 92.4% | -1.97% (inactive) | -5.71% (inactive)
CCOc1ccc(CNc2ccc3c(c2)ncn3C)cc1 | 106% (inactive) | 93.2% (inactive) | 3.64% (inactive) | 89.5% | 93.2% | -3.73% (inactive) | -6.83% (inactive)
Cc1ccc(S(=O)(=O)N2CCCC2C(=O)OCc2ccco2)cc1 (configuration not stated) | 96% (inactive) | 77.2% (inactive) | 0.425% (inactive) | 76.8% | 77.2% | -6.58% (inactive) | -7.62% (inactive)
Cc1cccnc1NC(=O)CCCN1C(=O)c2ccccc2C1=O | 114% (inactive) | 94.7% (inactive) | 4.67% (inactive) | 90% | 94.7% | -6.13% (inactive) | 3.97% (inactive)
CCSc1nc(-c2ccc(OC)cc2)ccc1C#N | 65.8% (inactive) | 66.5% (inactive) | -19.8% (inactive) | 86.3% | 66.5% | -1.69% (inactive) | -1.27% (inactive)
O=C(CSc1nnc(-c2ccccc2)o1)N1CCN(c2ccccc2)CC1 | 89.9% (inactive) | 98.3% (inactive) | 3.54% (inactive) | 94.8% | 98.3% | -4.53% (inactive) | 1.75% (inactive)
CN(C)c1oc(-c2ccccc2Cl)nc1C#N | 56.5% (inactive) | 94.9% (inactive) | 16.8% (inactive) | 78.1% | 94.9% | -3.33% (inactive) | 3.97% (inactive)
COc1ccc2c(c1)c1c(n2C(C)=O)C(OC(C)=O)=NCC1 | 92.4% (inactive) | 87.4% (inactive) | -0.05% (inactive) | 87.5% | 87.4% | -5.39% (inactive) | 5.71% (inactive)

Compound | viability [1] | viability [2] | differential viability (reversal) ([3]; H69AR cells + 2 uM doxorubicin) | viability [3, 6] | viability [3, 7] | inhibition [4] | inhibition [5]
COc1ccccc1NC(=O)N1CCN(c2ccccc2F)CC1 | 108% (inactive) | 93.8% (inactive) | 19.5% (inactive) | 74.3% | 93.8% | -5.87% (inactive) | 1.11% (inactive)
Cc1nc(NCc2ccccn2)c2ccccc2n1 | 71% (inactive) | 104% (inactive) | 16.4% (inactive) | 87.9% | 104% | 2.08% (inactive) | 2.7% (inactive)
CCCS(=O)(=O)N1CCN(C(=O)CCC2CCCC2)CC1 | 101% (inactive) | 85% (inactive) | 0.865% (inactive) | 84.1% | 85% | -3.29% (inactive) | -1.11% (inactive)
CCCCOc1ccc(C(=O)Nc2ccc(N3CCN(C(=O)C(C)C)CC3)cc2)cc1 | 79.3% (inactive) | 75% (inactive) | -6.69% (inactive) | 81.7% | 75% | -3.55% (inactive) | 2.22% (inactive)
O=C1c2ccccc2NC(c2ccco2)N1O (configuration not stated) | 97.2% (inactive) | 96.5% (inactive) | 9.15% (inactive) | 87.3% | 96.5% | -3.38% (inactive) | 0.32% (inactive)
CCc1cc2c(NCCC(=O)O)nc(C)nc2s1 | 89.2% (inactive) | 75.5% (inactive) | -12.1% (inactive) | 87.6% | 75.5% | 0.65% (inactive) | 13.3% (inactive)
O=C(Nc1ccccc1C(=O)N1CCOCC1)C1CCC(=O)N1C1CCCC1 (configuration not stated) | 108% (inactive) | 95% (inactive) | -0.755% (inactive) | 95.7% | 95% | -8.8% (inactive) | -3.97% (inactive)
N=c1ncn(CC(O)CN2CCOCC2)c2nc(N3CCOCC3)[nH]c12 (configuration not stated) | 92.6% (inactive) | 98.6% (inactive) | 12.4% (inactive) | 86.2% | 98.6% | 0.4% (inactive) | -1.9% (inactive)
O=c1nc(N2CCCC2)nc(Nc2ccccc2)[nH]1 | 100% (inactive) | 83.7% (inactive) | -3.31% (inactive) | 87% | 83.7% | -2.47% (inactive) | -4.92% (inactive)
O=C(CSCc1ccccn1)Nc1ccccc1 | 102% (inactive) | 94.4% (inactive) | 7.96% (inactive) | 86.4% | 94.4% | -5.07% (inactive) | -6.19% (inactive)
Cc1ccc(CSc2nc3c(c(=O)[nH]2)C(c2ccncc2)C2=C(CCCC2=O)N3)cc1 (configuration not stated) | 72.5% (inactive) | 97.9% (inactive) | 6.75% (inactive) | 91.1% | 97.9% | -3.03% (inactive) | 2.22% (inactive)
CCOC(=O)CN(C)Cc1c[nH]c2ccccc12 | 80.4% (inactive) | 87.1% (inactive) | -11.6% (inactive) | 98.7% | 87.1% | -4.47% (inactive) | 7.14% (inactive)
COCC(=O)N(Cc1ccccc1)c1ccccn1 | 83.3% (inactive) | 90.1% (inactive) | -1.27% (inactive) | 91.3% | 90.1% | -5.32% (inactive) | 9.37% (inactive)
CCC(C)c1ccc(NC(=O)C2CC2)cc1 (configuration not stated) | 88.6% (inactive) | 90.3% (inactive) | 9.41% (inactive) | 80.9% | 90.3% | -1.82% (inactive) | 2.06% (inactive)
CCNc1oc(COc2cccc(C)c2)nc1C#N | 101% (inactive) | 90.9% (inactive) | 13.8% (inactive) | 77.1% | 90.9% | -7.53% (inactive) | -10.3% (inactive)
CSC1=C(C#N)C(c2ccc(C)cc2)C2=C(CCCC2=O)N1 (configuration not stated) | 91.3% (inactive) | 77.6% (inactive) | 10.1% (inactive) | 67.5% | 77.6% | -2.99% (inactive) | -0.95% (inactive)
CCCCn1c(NC(=O)CC)c(C#N)c2nc3ccccc3nc21 | 77.4% (inactive) | 81.9% (inactive) | 2.13% (inactive) | 79.8% | 81.9% | -6.67% (inactive) | -2.38% (inactive)
O=C(Sc1nnnn1C1CCCCC1)c1cccs1 | 102% (inactive) | 98.7% (inactive) | 6.21% (inactive) | 92.5% | 98.7% | -6.53% (inactive) | 3.81% (inactive)
Cn1c(=O)c(NC(=O)c2ccccc2)c2n(c1=S)CCCCC2 | 104% (inactive) | 90.8% (inactive) | -6.87% (inactive) | 97.6% | 90.8% | -2.99% (inactive) | 3.65% (inactive)
Cc1cc(NC(=O)c2ccc(Cl)cc2)no1 | 96.1% (inactive) | 87.5% (inactive) | 5.82% (inactive) | 81.7% | 87.5% | 2.86% (inactive) | 18.2% (inactive)

From PubChem BioAssay
